Laboratory results reported in PMC2731475 (Journal of the American Chemical Society, 2009).
Where two headings read alike, the source gives them in different places.

What was measured:
mice = details: cited from earlier work
5′CUG/3′GUC = details: studies on 5′UTR of thymidylate synthetase mRNA; cited from earlier work
DNA1 = assay: Fluorescence binding assay, DNA1; details: for Kd: DNA1, DNA hairpin with 5′AATT/3′TTAA
Outline: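 The DNA hairpin was titrated into 1 μM test compound in 8 mM sodium phosphate pH 7.0, 185 mM NaCl, 1 mM EDTA. After 5 min incubation, fluorescence was read at ex 360/40 and em 460/40. Fraction bound/[nucleic acid] was plotted against fraction bound to obtain binding constants.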

[1] = tested on: RNAs containing a 1×1 nucleotide CC internal loop; details: cited from earlier work
RNA12-MBNL1 complex = assay: MBNL1-RNA12; assay type: biochemical
RNA5 = assay: Fluorescence binding assay, RNA5
Outline: (§1)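 RNA hairpins were annealed in 8 mM sodium phosphate pH 7.0, 185 mM NaCl, 1 mM EDTA at 60 °C for 1 min and slowly cooled. They were titrated into 1 μM test compound in the same buffer and read after 5 min as fluorescence (ex 360/40, em 460/40). Plots were fraction bound/[RNA] versus fraction bound, fitted to a large-ligand lattice-binding equation giving the microscopic dissociation constant.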

r(CUG)109-MBNL1 complex = assay: r; assay type: biochemical
RNA11-MBNL1 complex = assay: MBNL1-RNA11; assay type: biochemical
RNA10 = assay: Fluorescence binding assay, RNA10
RNA8 = assay: Fluorescence binding assay, RNA8
Outline: as §1

RNA1 = assay: Fluorescence binding assay, RNA1
Outline: as §1

herring sperm DNA = assay: Fluorescence binding assay, herring sperm DNA
Outline: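 Herring sperm DNA was annealed at 90 °C for 3 min in 8 mM sodium phosphate pH 7.0, 185 mM NaCl, 1 mM EDTA and slowly cooled. It was titrated into 1 μM test compound, and fluorescence (ex 360/40, em 460/40) was read after 5 min. Fraction bound/[DNA] versus fraction bound was fitted to a straight line for Kd.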

RNA6 = assay: Fluorescence binding assay, RNA6
Outline: as §1

RNA3 = assay: Fluorescence binding assay, RNA3
Outline: as §1

r(CUG)109 [2] = assay: Fluorescence binding assay, r
Outline: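 r(CUG)109, transcribed from BamHI-linearised plasmid and gel-purified, was annealed at 60 °C for 1 min in pH 7.0 phosphate/185 mM NaCl/EDTA buffer. It was titrated into test compound (1 μM; 5 μM for one monomeric ligand) and fluorescence read after 5 min. Data were fitted to a lattice-binding equation with N repeat units. Selectivity = Kd(herring sperm DNA)/Kd(r(CUG)109).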

RNA7 = assay: Fluorescence binding assay, RNA7
Outline: as §1

RNA2 = assay: Fluorescence binding assay, RNA2; details: RNA2, single 5′CUG/3′GUC (DM1) motif
Outline: as §1

RNA4 = assay: Fluorescence binding assay, RNA4
Outline: as §1

RNA9 = assay: Fluorescence binding assay, RNA9
Outline: as §1

RNA12 [3] = assay: Binding of MBNL1 to RNA12; details: MBNL1, RNA12 versus RNA11
RNA12 [4] = details: MBNL1 binding to RNA12, gel retardation; cited from earlier work
RNA15 = details: MBNL1 binding to RNA15, gel retardation; cited from earlier work
RNA14 [5] = assay: Binding of MBNL1 to RNA14
RNA16 [6] = assay: Binding of MBNL1 to RNA16; details: MBNL1, RNA16 versus RNA11
RNA16 [7] = details: MBNL1 binding to RNA16, gel retardation; cited from earlier work
r(CUG)109 [8] = details: MBNL1 binding to r(CUG)109; cited from earlier work
RNA13 [9] = details: MBNL1 binding to RNA13, gel retardation; cited from earlier work
RNA11 = details: MBNL1 binding to RNA11, gel retardation; cited from earlier work
RNA13 [10] = assay: Binding of MBNL1 to RNA13; details: MBNL1, RNA13 versus RNA11
RNA14 [11] = details: MBNL1 binding to RNA14, gel retardation; cited from earlier work
RNA17 = assay: Binding of MBNL1 to RNA17

Molecule: CN1CCN(c2ccc3[nH]c(-c4ccc5[nH]c(-c6ccc(O)cc6)nc5c4)nc3c2)CC1 [Compound 1, Hoechst 33258]
- tolerability and toxicity in mice (mice): well tolerated by and non-toxic to mice
- affinity for 5′CUG/3′GUC (5′CUG/3′GUC): nanomolar affinity
- Kd (DNA1): 280 nM

Molecule: Cn1cc(NC(=O)c2cc(NC(=O)c3cc(NC=O)cn3C)cn2C)cc1C(=O)NCCC(=N)N [distamycin]
- affinity for RNAs containing a 1×1 nucleotide CC internal loop [1]: nanomolar affinities

Molecule: N=C(N)c1ccc(-c2cc3ccc(C(=N)N)cc3[nH]2)cc1 [DAPI, 2-(4-amidinophenyl)-1H-indole-6-carboxamidine]
- affinity for RNAs containing a 1×1 nucleotide CC internal loop [1]: nanomolar affinities

Molecule: CN1CCN(c2ccc3nc(-c4ccc5nc(-c6cccc(OCCCC(=O)NCCCN=[N+]=[N-])c6)[nH]c5c4)[nH]c3c2)CC1 [Compound 2, meta-(N-(3-azidopropyl)-4-oxybutanamide)-Hoechst]
- IC50 (RNA12-MBNL1 complex; RNA 12, Condition A: 7.5 pmoles of MBNL1 per well): 48400 ± 9900 nM
- IC50 (RNA12-MBNL1 complex; RNA 12, Condition B: 2.0 pmoles of MBNL1 per well): 21100 ± 500 nM
- Kd (RNA5; RNA5, 1×1 UU loop with GU closing pairs): 810 ± 150 nM
- Specificity to RNA2 (RNA5; RNA5 versus RNA2): 6.2
- weaker binding than to RNA2 (RNA5; loop GC pairs (RNA2) changed to GU (RNA5)): ~6 fold
- IC50 (r(CUG)109-MBNL1 complex; 0.65 pmoles r(CUG)109 immobilized, 3.7 μM bulk yeast tRNA, 32 pmoles MBNL1): 110000 ± 20000 nM
- inhibition of the MBNL1-r(CUG)109 interaction (r(CUG)109-MBNL1 complex; in the presence of bulk yeast tRNA): ≥ 95%
- IC50 (RNA11-MBNL1 complex; RNA 11, Condition A: 7.5 pmoles of MBNL1 per well): 30200 ± 6800 nM
- IC50 (RNA11-MBNL1 complex; RNA 11, Condition B: 2.0 pmoles of MBNL1 per well): 38100 ± 6900 nM
- Kd (RNA10; RNA10, 1×1 AA loop): 820 ± 160 nM
- Specificity to RNA2 (RNA10; RNA10 versus RNA2): 6.3
- Kd (RNA8; RNA8): 520 ± 18 nM
- Specificity to RNA2 (RNA8; RNA8 versus RNA2): 4.0
- Kd (RNA1; RNA1, fully paired hairpin cassette): 1700 ± 70 nM
- Specificity to RNA2 (RNA1; RNA1 versus RNA2): 13.1
- binds RNA2 more tightly than RNA1 (RNA1; RNA2 over RNA1): 13 fold
- Kd (DNA1): 250 ± 63 nM
- Specificity to RNA2 (DNA1; DNA1 versus RNA2): 1.9
- specific for RNA2 over DNA1 (DNA1; RNA2 over DNA1): ~2 fold
- Kd (herring sperm DNA): 110 ± 19 nM
- Kd (RNA6; RNA6, 1×1 CC loop): 290 ± 50 nM
- Specificity to RNA2 (RNA6; RNA6 versus RNA2): 2.2
- binds RNA2 more tightly than RNA3 (RNA3; 5′CUG/3′GUC (RNA2) versus 5′CUC/3′GUG (RNA3)): > 8 fold
- Kd (RNA3; RNA3, 5′CUC/3′GUG): 1050 ± 212 nM
- Specificity to RNA2 (RNA3; RNA3 versus RNA2): 8.0
- specificity for r(CUG)109 versus herring sperm DNA (r(CUG)109 [2]): 0.7 fold
- Selectivity for r(CUG)109 over herring sperm DNA (r(CUG)109 [2]; Kd herring sperm DNA divided by Kd r(CUG)109): 0.73
- Kd (r(CUG)109 [2]; r(CUG)109 hairpin, 54 DM1 motifs): 150 ± 25 nM
- Kd (RNA7; RNA7, 1×1 CC loop): ~1000 nM
- Specificity to RNA2 (RNA7; RNA7 versus RNA2): ∼7.7
- Kd (RNA2): 130 ± 25 nM
- Kd (RNA4; RNA4, 1×1 UU loop with AU closing pairs): 370 ± 107 nM
- Specificity to RNA2 (RNA4; RNA4 versus RNA2): 2.8
- weaker binding than to RNA2 (RNA4; loop GC pairs (RNA2) changed to AU (RNA4)): Approximately 3 fold
- Kd (RNA9; RNA9, 1×1 AA loop (SCA3 motif)): 450 ± 100 nM
- Specificity to RNA2 (RNA9; RNA9 versus RNA2): 3.5

B1: MBNL1: Muscleblind-like 1 protein, alternative splicing regulator that binds expanded rCUG repeats (protein, UniProt Q9NR56 1-388, looked up)
Muscleblind-like protein 1: MAVSVTPIRDTKWLTLEVCREFQRGTCSRPDTECKFAHPSKSCQVENGRVIACFDSLKGRCSRENCKYLHPPPHLKTQLEINGRNNLIQQKNMAMLAQQMQLANAMMPGAPLQPVPMFSVAPSLATNASAAAFNPYLGPVSPSLVPAEILPTAPMLVTGNPGVPVPAAAAAAAQKLMRTDRLEVCREYQRGNCNRGENDCRFAHPADSTMIDTNDNTVTVCMDYIKGRCSREKCKYFHPPAHLQAKIKAAQYQVNQAAAAQAAATAAAMTQSAVKSLKRPLEATFDLGIPQAVLPPLPKRPALEKTNGATAVFNTGIFQYQQALANMQLQQHTAFLPPVPMVHGATPATVSAATTSATSVPFAATATANQIPIISAEHLTSHKYVTQM
- Specificity to DM1 RNA11 (RNA12 [3]): 2.5
- weaker than the DM1-MBNL1 complex (RNA12 [3]): 2.5 fold
- Kd (RNA12 [4]): 630 ± 70 nM
- Kd (RNA15): > 2500 nM
- higher affinity than the DM1-MBNL1 complex (RNA14 [5]; MBNL1, DM2 RNA14): 2 fold
- Specificity to DM1 RNA11 (RNA14 [5]; MBNL1, RNA14 versus RNA11): 0.5
- Specificity to DM1 RNA11 (RNA16 [6]): 3.7
- Kd (RNA16 [7]): 920 ± 150 nM
- Kd (r(CUG)109 [8]): 300 ± 93 nM
- Kd (RNA13 [9]): 200 ± 30 nM
- Kd (RNA11): 250 ± 10 nM
- Specificity to DM1 RNA11 (RNA13 [10]): 0.8
- Kd (RNA14 [11]): 120 ± 40 nM
- Specificity to DM1 RNA11 (RNA17; MBNL1, RNA17 versus RNA11): >4
- Kd (RNA17; MBNL1 binding to fully paired RNA17): > 1000 nM
